Data set [1] deals with advanced melanoma. Conditions: five of 32 treated patients with advanced melanoma; cited from earlier work.
Data set [2] relates to melanoma and endothelial cells. As to conditions: combination of cilengitide and temozolomide, in vitro; cited from earlier work.
In another data set the test system is melanoma. As to conditions: combination of cilengitide and temozolomide, in vivo; cited from earlier work.
Data set [3] concerns patients with metastatic melanoma. The data set can be described thus: Toxicity evaluation. As to conditions: both doses (500 mg and 2,000 mg i.v. twice weekly).
For data set [4] the following is noted: cited from earlier work.
For data set [5] the following is noted: cited from earlier work. This is another data set of the same source.
The subject of data set [6] is recurrent glioblastoma multiforme (GBM). As to conditions: 81 patients with GBM; cited from earlier work.
The subject of data set [7] is metastatic melanoma. The class given is in vivo, human. Conditions: for Median PFS in weeks (95% CI) / PFS rate at 8 weeks (95% CI): Kaplan-Meier estimate; for Best tumor response: PR / Best tumor response: SD / Best tumor response: CR: RECIST.
The next data set can be described thus: clinical. More on the design: species or system human. As to conditions: in vivo; for Mean cilengitide concentration / level at 2 h / level at 4 h / level at 24 h: human, iv; for level at 2 h / level at 4 h / level at 24 h: Mean cilengitide concentration.
The subject of data set [8] is bFGF- and VEGF-mediated angiogenesis. As to conditions: chorioallantoic membrane model; ref Cilengitide, Investigators Brochure; cited from earlier work.
Data set [9] concerns integrin αvβ3. The data set can be described thus: Tumoral αvβ3 expression by IHC staining. It is filed as in vivo, human. Summed up: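 Core-needle or skin punch tumor biopsies 5-7 days pre-treatment and cycle 1 day 8, within 6 h post-infusion. IHC with anti-αvβ3 LM 609; consensus grading by two pathologists on % positive cells (0 none; +1 1-10%; +2 11-25%; +3 26-75%; +4 >75%). Paired t-test, pre vs post.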

For data set [10], the system named is recurrent malignant glioma. Conditions: at 360 mg/m^2 and 2,400 mg/m^2; cited from earlier work.
The next data set concerns glioblastoma. As to conditions: in combination with temozolomide and radiation therapy; cited from earlier work.
Data set [11] relates to integrin αvβ3. As to conditions: inhibits binding of the integrin to vitronectin; cited from earlier work.
Data set [12] deals with advanced melanoma. Conditions: cited from earlier work.
Data set [13] has as its system metastatic melanoma. Conditions: cited from earlier work.
The mark [14] stands for this setting: among eight patients with matching samples and detectable αvβ3 at baseline.

Like-named read-outs stand apart in the source and are kept apart here. Marks after values point to notes of the source that are not given here.

For `CNC(=O)c1ccccc1Sc1ccc2c(/C=C/c3ccccn3)n[nH]c2c1` [axitinib], in the data set with advanced melanoma [1], the Objective clinical response is 16%.
As to `CC(C)[C@H]1C(=O)N[C@@H](CCCNC(=N)N)C(=O)NCC(=O)N[C@@H](CC(=O)O)C(=O)N[C@H](Cc2ccccc2)C(=O)N1C` [cilengitide, Cilengitide], the “Antiproliferative effects of the combination” value in data set [2] is “synergistic antiproliferative effects”. The Tumor reduction result with melanoma is recorded as “more effective tumor reduction compared with temozolomide alone”. For the same molecule, the Tolerability result in [3] is listed as “well tolerated”. In addition, the “Concentration noted to be active in preclinical studies (biologically active level)” value in [4] is recorded as 11-13 μg/mL. Besides, the Half-life result in data set [5] is reported as “less than 5 hours”. Further, the Half-life in data set [5] (doses of 120-1,200 mg/m^2, phase I trials) was 2.3 to 4.0 h. In addition, the Maximum-tolerated dose entry in data set [5] (phase I trials) is reported as “has not been established”. The “Median OS duration” value in data set [6] is 9.9 months. In addition, in the data set on metastatic melanoma [7] (500-mg dose (n=14)), the “Response rate (CR+PR)” value was 0%, the “Median PFS in weeks (95% CI)” value is recorded as 8.0 weeks, the “PFS rate at 8 weeks (95% CI)” value is recorded as 14% (4-52%) and the “Best tumor response: PR” value is given as 0. Also, the “Best tumor response: SD” value with metastatic melanoma [7] (500-mg dose (n=14)) is 2(14%). Further, the “Best tumor response: CR” value with metastatic melanoma [7] (500-mg dose i.v. twice weekly (n=14)) turned out to be 0. Besides, in the data set with metastatic melanoma [7] (2,000-mg dose (n=12)), the “Response rate (CR+PR)” value is 8%, the “Median PFS in weeks (95% CI)” value is given as 7.9 weeks and the “Best tumor response: SD” value is reported as 0. Moreover, in the data set on metastatic melanoma [7] (2,000-mg dose (n=12), patient initially progressed after 4 weeks), the “Best tumor response: PR” value is 1 (8%) ^†. The “Best tumor response: CR” value with metastatic melanoma [7] (2,000-mg dose i.v. twice weekly (n=12)) worked out at 0. For the same molecule, in the data set with metastatic melanoma [7] (Overall patients (n=26)), the “Response rate (CR+PR)” value is on record as 4%, the “Median PFS in weeks (95% CI)” value is on record as 8.0 (7.9-8.1) weeks, the “PFS rate at 8 weeks (95% CI)” value is reported as 12% (4-33%) and the “Best tumor response: CR” value is on record as 0. In the data set with metastatic melanoma [7] (Overall patients (n=26)), the “Best tumor response: PR” value is on record as 1 (4%) ^† and the “Best tumor response: SD” value is given as 2(8%). Also, the “Clinical efficacy as single agent” value in the data set on metastatic melanoma [7] (dose up to 2,000 mg twice weekly, metastatic melanoma) is given as “minimal clinical efficacy”. Further, the “Patients free of disease progression per RECIST at 8 weeks” value in the data set with metastatic melanoma [7] (of 26 treated patients) is given as “three”. For the same molecule, in the data set on metastatic melanoma [7] (single patient, 2,000 mg, later partial response), the “Increase in the sum of the largest diameters of five target lesions after one treatment cycle” value is listed as 28%. Also, in the data set “clinical” (500 mg, 2 h), the Mean cilengitide concentration worked out at 17.6 µg/mL. The molecule further had a Mean cilengitide concentration in the data set “clinical” (500 mg, 4 h) of 8.75 µg/mL. For the same molecule, in the data set “clinical” (500 mg), the level at 2 h came out at 18200 ng/mL, the level at 4 h worked out at 8250 ng/mL and the level at 24 h was 40 ng/mL. For the same molecule, the Mean cilengitide concentration in “clinical” (2000 mg, 2 h) stood at 65.8 µg/mL. This molecule also showed a Mean cilengitide concentration in the data set “clinical” (2000 mg, 4 h) of 30.5 µg/mL. The molecule also displayed a Mean cilengitide concentration in the data set “clinical” (2000 mg, 24 h) of 0.58 µg/mL. In “clinical” (2000 mg), this molecule showed a level at 2 h of 73200 ng/mL, a level at 4 h of 35900 ng/mL and a level at 24 h of 710 ng/mL. In addition, in “clinical”, the “Accumulation after repeated biweekly doses” value was “No accumulation was observed” and the “Increases in plasma concentrations at the given time points with dose” value was “dose proportional”. Also, the “Cytokine-induced bFGF- and VEGF-mediated angiogenesis” value in data set [8] is on record as “blocked”. Also, in the data set with integrin αvβ3 [9] (setting [14]), the “Patients in whom αvβ3 expression decreased” value is reported as “five” and the “Patients in whom αvβ3 expression increased” value was “none”. The “Overall tumoral αvβ3 expression with cilengitide treatment” value with integrin αvβ3 [9] (baseline vs day 8, 17 matching samples, paired t-test P=0.05) is reported as “decreased”. Moreover, the “Response in patients with recurrent malignant glioma” value in [10] is “Complete responses were reported”. Further, in the data set with glioblastoma, the “6-month PFS rate” value was 69%, the “12-month PFS rate” value was 33% and the “Median PFS” value is 8.0 months. The “Binding to integrin αvβ3 (nanomolar range)” value with integrin αvβ3 [11] was ~ 2 nM.
With `CN(C)/N=N/c1[nH]cnc1C(N)=O` [dacarbazine], the “Estimated PFS rate at 8 weeks” value with advanced melanoma [12] is “approximately 40%”.

B1: etaracizumab (antibody, chains of the INN, looked up, V domains shown)
VH: QVQLVESGGGVVQPGRSLRLSCAASGFTFSSYDMSWVRQAPGKGLEWVAKVSSGGGSTYYLDTVQGRFTISRDNSKNTLYLQMNSLRAEDTAVYYCARHLHGSFASWGQGTTVTVSS
VL: EIVLTQSPATLSLSPGERATLSCQASQSISNFLHWYQQRPGQAPRLLIRYRSQSISGIPARFSGSGSGTDFTLTISSLEPEDFAVYYCQQSGSWPLTFGGGTKVEIK
For B1, the “Patients with a clinical response” value was 12.7% with metastatic melanoma [13] (combination arm with dacarbazine) and “none” in the data set with metastatic melanoma [13] (etaracizumab alone, 57 patients).
